These results are taken from ChEMBL document CHEMBL3826969, “Synthesis and anticancer potential of novel xanthone derivatives with 3,6-substituted chains” (Bioorg Med Chem, 2016).

The structures appear in SMILES notation. pIC50: −log10 of the molar value.

In assay [1] the test system is A549. Kind of assay: Cell cycle arrest in human A549 cells assessed as accumulation at G0/G1 phase after 48 hrs by propidium iodide staining based flow cytometry (reference value: 68.1 %). The assay is classed as functional. The essentials:
(§1)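 A549 cells exposed 48 h to 25 µM xanthone derivative, fixed overnight in 70% ethanol, then stained 30 min at room temperature with 50 µg/mL propidium iodide, 200 µg/mL RNase A and 0.3% Triton X-100. Sub-G1, G0/1, S and G2/M fractions were measured by flow cytometry. Three independent experiments.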
In general terms: In flow cytometry, cells or beads pass a laser one at a time.

Assay [2] relates to ASPC1. The experiment in a line: Cytotoxicity against human AsPC1 cells assessed as cell growth inhibition after 48 hrs by MTT assay. The format is functional, cell-based. Particulars: ASPC1, 48 h. The essentials:
(§2)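 Cells seeded in 96-well plates (MDA-MB-231, A549, AsPC-1 5×10^3; PC-3 8×10^3; HCT116 1×10^4 per well), attached 24 h in RPMI-1640 with 10% fetal calf serum at 37°C, 5% CO2. Serially diluted compound (final 0–400 μM, DMSO <0.1%) added for 48 h; 5-FU positive control. MTT read at 560 nm, triplicate; viability = treated/vehicle mean OD.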
For orientation: Tetrazolium assays rely on reduction of a dye to a coloured formazan, in cell work by metabolically active cells.

Assay [3] concerns MDA-MB-231. Kind of assay: Cytotoxicity against human MDA-MB-231 cells assessed as cell growth inhibition after 48 hrs by MTT assay. The assay is classed as functional, cell-based. The settings on record: MDA-MB-231, 48 h. The essentials:
as §2

A short description of assay [4]: Cytotoxicity against human HCT116 cells assessed as cell growth inhibition after 48 hrs by MTT assay. The assay is classed as functional, cell-based. The settings on record: HCT-116, 48 h. The method in brief: as §2
The test system of assay [5] is A549. The experiment in a line: Cytotoxicity against human A549 cells assessed as cell growth inhibition after 48 hrs by MTT assay. The assay is classed as functional, cell-based. The settings on record: A549, 48 h. The method in brief: as §2
A short description of assay [6]: Cytotoxicity against human PC3 cells assessed as cell growth inhibition after 48 hrs by MTT assay. The assay is classed as functional, cell-based. The settings on record: PC-3, 48 h. The method in brief: as §2
In assay [7] the test system is A549. Kind of assay: Cell cycle arrest in human A549 cells assessed as accumulation at S phase after 48 hrs by propidium iodide staining based flow cytometry (reference value: 9.3 %). The assay is classed as functional. The essentials:
as §1

For assay [8], the system named is A549. Kind of assay: Cell cycle arrest in human A549 cells assessed as accumulation at G2/M phase after 48 hrs by propidium iodide staining based flow cytometry (reference value: 23.4 %). The format is functional. The essentials: as §1
The subject of assay [9] is A549. The experiment in a line: Induction of apoptosis in human A549 cells assessed as viable cells after 48 hrs by Annexin V-FITC/propidium iodide staining based flow cytometry (reference value: 98.2 %). The assay is classed as functional. The method in brief: (§3)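 2 × 10^5 A549 cells seeded and given 25 µM compound for 48 h. Cells were trypsinized and washed in ice-cold PBS. 1 × 10^5 cells were stained with Annexin V-FITC plus propidium iodide in binding buffer for 15 min at room temperature, diluted with binding buffer, kept on ice, and run on a flow cytometer. Quadrants: viable, early apoptotic, late apoptotic, necrotic.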

Assay [10] concerns A549. The experiment in a line: Induction of apoptosis in human A549 cells assessed as early apoptotic cells after 48 hrs by Annexin V-FITC/propidium iodide staining based flow cytometry (reference value: 0.5 %). The assay is classed as functional. The essentials:
as §3

Assay [11] concerns A549. Kind of assay: Induction of apoptosis in human A549 cells assessed as late apoptotic cells after 48 hrs by Annexin V-FITC/propidium iodide staining based flow cytometry (reference value: 1.2 %). The assay is classed as functional. The method in brief: as §3
Assay [12] concerns A549. The experiment in a line: Induction of apoptosis in human A549 cells assessed as necrotic cells after 48 hrs by Annexin V-FITC/propidium iodide staining based flow cytometry (reference value: 0.1 %). The format is functional. The method in brief: as §3
Assay [13] relates to A549. The experiment in a line: Induction of apoptosis in human A549 cells assessed as increase in caspase 3/7 activity after 48 hrs by Caspase-Glo 3/7 assay relative to control. The format is functional. The method in brief:
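In duplicate, 8 × 10^3 A549 cells were treated with 25 µM compound for 48 h. Caspase-3/7 luminescence was read 1 h after adding the Caspase-Glo 3/7 substrate, with blank (medium plus reagent) subtracted. Fold increase = treated reading / control reading. Mean ± 1 SD.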

Take `O=c1[nH]cc(F)c(=O)[nH]1` [FLUOROURACIL]: the Activity in [1] worked out at 74.3%; in assay [7], 15.3%; in assay [8] it was 11.7%; in assay [9], 93.2%; in [10], 5.2%; in assay [11], 1%. Also, in [12], the Activity is recorded as 0.6%. The negative logarithm of the IC50 (pIC50) (commonly −log10 of the IC50, conventionally taken in molar units) in assay [2] is 4.01; in assay [3], 4.44; in assay [4] it was 4.81; in assay [5], 4.40; in [6], 4.14. In [13], the “fold change (FC)” value amounted to 4.2.
